Calls of active or inactive are those of the source. No cut-off for these calls is given here.
Tests used:
[1] = molecular target: Calcium/calmodulin-dependent protein kinase type 1 (Homo sapiens) (UniProt Q14012); assay: Inhibition of human CAMK1 assessed as remaining activity at 1 uM by ATP-competition binding assay relative to control
Summary of the method: (§1)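 KINOMEscan ATP-site-dependent competition binding panel of 395 human kinases, with compound tested at 1 μM. Binding is reported as remaining signal relative to control.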

[2] = molecular target: Calcium/calmodulin-dependent protein kinase kinase 2 (Homo sapiens) (UniProt Q96RR4); assay: Inhibition of human CAMKK2 assessed as remaining activity at 1 uM by ATP-competition binding assay relative to control; summary of the method: as §1
[3] = molecular target: Dual specificity protein kinase CLK2 (Homo sapiens) (UniProt P49760); assay: Inhibition of human CLK2 assessed as remaining activity at 1 uM by ATP-competition binding assay relative to control; summary of the method: as §1
[4] = test system: Hepatocyte growth factor receptor (Homo sapiens), P08581 [M1250T]; assay: Inhibition of human MET M1250T mutant assessed as remaining activity at 1 uM by ATP-competition binding assay relative to control
Summary of the method: (§2)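 Single-point profiling at 1μM in an ATP-site-dependent competition binding assay across a panel of 395 human kinases, including mutant forms. The read-out is kinase binding signal in the presence of test agent, expressed as inhibition relative to the control signal. This screen assessed noncovalent binding interactions.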

[5] = test system: Mast/stem cell growth factor receptor Kit (Homo sapiens), P10721 [V559D]; assay: Inhibition of human KIT V559D mutant assessed as remaining activity at 1 uM by ATP-competition binding assay relative to control; summary of the method: as §2
[6] = molecular target: Mitogen-activated protein kinase 13 (Homo sapiens) (UniProt O15264); assay: Inhibition of human P38delta assessed as remaining activity at 1 uM by ATP-competition binding assay relative to control; summary of the method: as §2
[7] = molecular target: Serine/threonine-protein kinase PAK 1 (Homo sapiens) (UniProt Q13153); assay: Inhibition of human PAK1 assessed as remaining activity at 1 uM by ATP-competition binding assay relative to control; summary of the method: as §2
[8] = molecular target: 3-phosphoinositide-dependent protein kinase 1 (Homo sapiens) (UniProt O15530); assay: Inhibition of human PDPK1 assessed as remaining activity at 1 uM by ATP-competition binding assay relative to control; summary of the method: as §2
[9] = molecular target: Serine/threonine-protein kinase pim-1 (Homo sapiens) (UniProt P11309); assay: Inhibition of human PIM1 assessed as remaining activity at 1 uM by ATP-competition binding assay relative to control; summary of the method: as §2
[10] = molecular target: Serine/threonine-protein kinase pim-2 (Homo sapiens) (UniProt Q9P1W9); assay: Inhibition of human PIM2 assessed as remaining activity at 1 uM by ATP-competition binding assay relative to control
Summary of the method: (§3)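 Single-concentration (1 μM) screen in an ATP-site-dependent competition binding assay (KINOMEscan, outsourced) covering 395 human kinases, mutants included. Non-covalent binding was read as the remaining signal relative to the control signal.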

[11] = molecular target: Protein kinase C eta type (Homo sapiens) (UniProt P24723); assay: Inhibition of human PRKCH assessed as remaining activity at 1 uM by ATP-competition binding assay relative to control; summary of the method: as §3
[12] = molecular target: Proto-oncogene tyrosine-protein kinase Src (Homo sapiens) (UniProt P12931); assay: Inhibition of human SRC assessed as remaining activity at 1 uM by ATP-competition binding assay relative to control; summary of the method: as §3
[13] = molecular target: cGMP-dependent protein kinase 2 (Homo sapiens) (UniProt Q13237); assay: Inhibition of human PRKG2 assessed as remaining activity at 1 uM by ATP-competition binding assay relative to control; summary of the method: as §3
Splenocyte = assay: In vivo inhibition of BCR signaling in female […] mouse assessed as change in CD86 expression at 25 mg/kg, po administered and measured after stimulation with anti-IgM for 18 h by flow cytometry analysis; assay type: functional, organism-based
Summary of the method: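 Female C57BL/6 mice (5/group) received vehicle or 25 mg/kg drug by oral gavage at time zero, with spleens taken at time points from 3 to 24 h. Splenocytes were stimulated ex vivo with goat anti-mouse IgM at 10μg/mL for 18 h at 37°C in 5% CO2, then Fc-blocked and stained for CD19 plus CD69, CD86 or phospho-S6(S235/236), with 7-AAD to exclude dead cells. Read-out was flow cytometry on >5,000 gated CD19+ cells, compared with vehicle.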

[14] = Antitumor activity against human CLL mononuclear cells xenografted NSG mouse assessed as inhibition in the phosphorylation of ERK at 0.3 mg/ml preadministered with compound via drinking water and measured after 3 weeks by flow cytometry analysis relative to control; assay type: functional; conditions: CLL mononuclear cell, 504 h
Summary of the method: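 Primary CLL patient mononuclear cells (1 × 10^8 per mouse) engrafted into NSG mice on day 0 after busulfan priming on day −1. Vehicle or drug was given in drinking water from day −1. Mice were killed 3 weeks after engraftment; spleens homogenized, filtered and RBC-lysed; whole blood collected. Six patients, 2–5 mice per patient; paired t-test per patient.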

In the case of `CC#CC(=O)N1CCC[C@H]1c1nc(-c2ccc(C(=O)Nc3ccccn3)cc2)c2c(N)nccn12` [ACALABRUTINIB], the Activity [1] was 87%, the Activity [2] was 93% and the Activity [3] was 94%. The Activity [4] was 90%, the Activity [5] was 53% and the Activity [6] was 57%. The Activity [7] was 87%, the Activity [8] was 67% and the Activity [9] was 84%. For the same compound, the Activity [10] was 79%, the Activity [11] was 87% and the Activity [12] was 78%. The Activity [13] was 95%, the Activity (Splenocyte) was “Active” and the inhibition in vivo at 300 µg/mL [14] was 79%.

From ChEMBL document CHEMBL5678815 (Clin Cancer Res, 2017)
